viability, differential viability (reversal) and inhibition data for twelve compounds are collected here from PubChem BioAssay.

Each structure is given as a SMILES string. Active and inactive are the calls of the source.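 Rule for the calls, unless noted: active = viability at or under a set limit in both replicates, limit being median viability minus 3 SD (cut at about 48% in these data, passing the limit was not always enough); inconclusive = at or under the limit in just one replicate; inactive = at or above the limit in both replicates.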 Peptide text beside a SMILES is read from it. * marks the point of attachment. Boc = CC(C)(C)OC(=O)*

The nature of assay [1]: reduced viability of SK-BR-3 breast cancer cells – cell-based, 24 h, human, pilot screen (AID 572;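 active = viability at or below 10% of carrier control in both of two separate runs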;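 note: compound exposure lasted between 18 and 24 h rather than exactly 24 h; 100% = carrier-treated control wells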). To be noted: SK-BR-3 viability, CellTiter-Glo luminescence, at 10 µM, stronger effect = lower value. (In general: ATP-based viability assays read luminescence as a measure of living cells.)
A short description of assay [2]: HUVEC growth inhibition – cell-based, human, primary screen (AID 575;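 active = viability at or below 30% in both replicate assays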;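 note: 100% = median of untreated cell wells with 0.1% DMSO on each plate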). The conditions noted are these: HUVEC proliferation, CellTiter-Glo luminescence, 72 h; at 10 µM; stronger effect = lower value. In outline:
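Test system: HUVEC primary cells. Quantity: 1250 endothelial cells in each well. Dosing: single-point 10 µM, DMSO 0.1% final. Incubation: 72 h treatment at 37 °C. Measured by: CTG luminescence. Control set: DMSO cell controls and MePR drug controls. Plate: collagen-coated 384-well format.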

Assay [3] in a line: H69AR cell proliferation blockers – human, duplicate replicates, primary screen (AID 580).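 Note: 100% = mean luminescence of untreated wells and 0% = no signal.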 To be noted: H69AR lung tumor cells viability, ATP luminescence, 72 h; at 10 µM; stronger effect = lower value.
The nature of assay [4]: MRP1 drug-resistance reversers in H69AR cells – cell-based, doxorubicin co-treatment, pilot screen (AID 601;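 active = viability loss from added drug above about 55%, and viability with drug at most 40%, in both replicates, limit read from the data, passing the limit was not always enough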). To be noted: CellTiter-Glo, 72 h, at 10 µM; for differential viability (reversal): stronger effect = higher value.
A short description of assay [5]: yeast transport mutant growth inhibition pilot in 384-well plates, post-Golgi transport modulator project (AID 636; in the data active = inhibition above about 31%). The conditions noted are these: absorbance 615 nm, about 18 h, stronger effect = higher value.
Assay [6] in a line: growth suppression of yeast trafficking mutant, preliminary HTS, modulators of trafficking downstream of Golgi apparatus project, 1536-format plate, OD 615 nm (AID 637; in the data active = inhibition above about 30%). The conditions noted are these: yeast transport mutant growth, absorbance 615 nm, 18 h; stronger effect = higher value.
The mark [7] stands for this setting: H69AR cells + 2 uM doxorubicin, measured here: viability with 2 uM doxorubicin, stronger effect = lower value.
The mark [8] stands for this setting: H69AR cells, compound alone cytotoxicity.

As usually defined, the viability is a read-out of living cells in per cent, often relative to untreated cells. The term inhibition denotes the drop in the measured response relative to a control, in per cent. `Cn1c(CN2CCCCC2)nc2cc(NC(=O)c3ccccc3)ccc21`: the viability is 54% (inactive) in assay [1]; 102% (inactive) in assay [2]; 88.5% (inactive) in assay [3]; 94.2% in assay [4] (setting [7]); 88.5% in assay [4] (setting [8]). In assay [4] (H69AR cells + 2 uM doxorubicin), the differential viability (reversal) was -5.74% (inactive). Further, the inhibition in assay [5] is -7.53% (inactive); in assay [6] it was -3.09% (inactive).

With `CCOC(=O)C(C)C1(O)c2ccccc2-c2ncccc21` (stereo unspecified), the viability in assay [1] is 91% (inactive); in assay [2] it was 98.6% (inactive); in assay [3] it was 102% (inactive); in assay [4] (setting [7]), 88.6%; in assay [4] (setting [8]), 102%. Also, the differential viability (reversal) in assay [4] (H69AR cells + 2 uM doxorubicin) was 13% (inactive). Also, the inhibition is -5.81% (inactive) in assay [5] and 1.27% (inactive) in assay [6].

With `CC(=O)O[C@H]1C[C@@H]2CC[C@@H]3[C@H](CC[C@@]4(C)[C@H]3C[C@H]([N+]3(C)CCCCC3)[C@@H]4OC(C)=O)[C@@]2(C)C[C@@H]1[N+]1(C)CCCCC1`, the viability was 111% (inactive) in assay [1]; 88.4% (inactive) in assay [2]; 94.5% (inactive) in assay [3]; 99.3% in assay [4] (setting [7]); 94.5% in assay [4] (setting [8]). Moreover, the differential viability (reversal) in assay [4] (H69AR cells + 2 uM doxorubicin) was -4.76% (inactive). Further, the inhibition in assay [5] is 1.04% (inactive); in assay [6] it was 12.7% (inactive).

On to `CC(=O)/C(C[N+]1(C)CCCCC1)=N\O`, for which the viability in assay [1] was 107% (inactive); in assay [2] it was 103% (inactive); in assay [3] it was 105% (inactive); in assay [4] (setting [7]), 85.6%; in assay [4] (setting [8]), 105%. Besides, in assay [4] (H69AR cells + 2 uM doxorubicin), the differential viability (reversal) is 18.9% (inactive). Moreover, the inhibition in assay [5] is -6.13% (inactive); in assay [6], 0.55% (inactive).

Turning to `CCC(C)C(NC(=O)OC(C)(C)C)C(=O)NC(CC(C)C)C(N)=O` (stereo not drawn) (Boc-Ile-Leu-NH2; configuration not given here), the viability in assay [1] was 109% (inactive); in assay [2], 114% (inactive); in assay [3] it was 98.9% (inactive); in assay [4] (setting [7]) it was 89.1%; in assay [4] (setting [8]), 98.9%. Further, the differential viability (reversal) in assay [4] (H69AR cells + 2 uM doxorubicin) was 9.78% (inactive). For the same compound, the values for the inhibition in assay [5] and in assay [6] were -2.73% (inactive) and -1.8% (inactive), respectively.

As to `OC[C@H]1O[C@@H](n2cnc3c(NC4CCCC4)ncnc32)[C@H](O)[C@@H]1O`, the viability in assay [1] was 113% (inactive); in assay [2], 57.6% (inactive); in assay [3], 74.9% (inactive); in assay [4] (setting [7]), 93%; in assay [4] (setting [8]) it was 74.9%. In assay [4] (H69AR cells + 2 uM doxorubicin), the differential viability (reversal) was -18.2% (inactive). The inhibition was 0.52% (inactive) in assay [5] and -5% (inactive) in assay [6].

For `Cc1nn(C(=O)c2ccccc2)c2c1C(=O)CC(C)(C)C2`, the viability is 76% (inactive) in assay [1]; 95.8% (inactive) in assay [2]; 94.7% (inactive) in assay [3]; 93.4% in assay [4] (setting [7]); 94.7% in assay [4] (setting [8]). The differential viability (reversal) in assay [4] (H69AR cells + 2 uM doxorubicin) is 1.29% (inactive). Also, the inhibition in assay [5] is -7.12% (inactive); in assay [6], 0.73% (inactive).

In the case of `COc1ccc(NC(=O)Nc2ccccc2C)c(OC)c1`, the viability is 93% (inactive) in assay [1]; 95.1% (inactive) in assay [2]; 89% (inactive) in assay [3]; 68.2% in assay [4] (setting [7]); 89% in assay [4] (setting [8]). In addition, the differential viability (reversal) in assay [4] (H69AR cells + 2 uM doxorubicin) is 20.8% (inactive). For the same compound, the results for the inhibition in assay [5] and in assay [6] were -4.8% (inactive) and -1.09% (inactive), respectively.

With `O=C(Nc1ccccc1C(=O)O)c1cccc(NC(=O)c2ccc(Br)o2)c1`, the viability in assay [1] was 91% (inactive); in assay [2], 80% (inactive); in assay [3] it was 102% (inactive); in assay [4] (setting [7]), 94.4%; in assay [4] (setting [8]), 102%. Besides, the differential viability (reversal) in assay [4] (H69AR cells + 2 uM doxorubicin) was 7.51% (inactive). The inhibition in assay [5] was -10.8% (inactive); in assay [6] it was -1.82% (inactive).

As to `CCc1ccccc1NC(=O)C(CC)Sc1nc2cc3c(cc2c(=O)n1Cc1ccco1)OCO3` (stereo unspecified), the viability in assay [1] is 95.5% (inactive); in assay [2] it was 62.6% (inactive); in assay [3], 28.3% (active); in assay [4] (setting [7]) it was 15.1%; in assay [4] (setting [8]) it was 28.3%. In addition, the differential viability (reversal) in assay [4] (H69AR cells + 2 uM doxorubicin) was 13.2% (inactive). The inhibition in assay [5] is -3.47% (inactive); in assay [6], 2.74% (inactive).

Consider `COc1ccccc1N1CCN(C(CNS(=O)(=O)c2cc(F)ccc2F)c2cccnc2)CC1` (stereo unspecified), for which the viability in assay [1] was 95% (inactive); in assay [2] it was 110% (inactive); in assay [3], 92.8% (inactive); in assay [4] (setting [7]) it was 90.2%; in assay [4] (setting [8]) it was 92.8%. Besides, in assay [4] (H69AR cells + 2 uM doxorubicin), the differential viability (reversal) is 2.69% (inactive). Besides, the inhibition in assay [5] was -2.97% (inactive); in assay [6] it was 4% (inactive).

Regarding `O=C(Nc1ccc(N2CCOCC2)cc1)Nc1ccc2nc(-c3ccco3)c(-c3ccco3)nc2c1`, the viability was 71.5% (inactive) in assay [1]; 16.6% (active) in assay [2]; 13.5% (active) in assay [3]; 21.6% in assay [4] (setting [7]); 13.5% in assay [4] (setting [8]). Further, the differential viability (reversal) in assay [4] (H69AR cells + 2 uM doxorubicin) was -8.11% (inactive). The inhibition is -7.73% (inactive) in assay [5] and -1.45% (inactive) in assay [6].
